The text below walks through data of publication PMC6858927 (Investigational new drugs, 2019).

The target of one assay is FLT3 TKD mutants. In words: KdELECT competitive binding assay. The conditions noted are these: read-out: Kd range.
Assay [1] relates to phospho-FLT3 and phospho-STAT5. The format is cell-based. The conditions noted are these: Ba/F3 FLT3-ITD/D835Y or ITD/F691L, 4 hours.
In assay [2] the test system is pre-treatment patient primary blast samples (FLT3-ITD+ AML). Kind of assay: CellTiter-Glo viability assay, ex vivo. Format: cell-based. The conditions noted are these: Homo sapiens, 72 h, read-out: IC50 range, viability of patient samples. (In general: Cellular ATP, detected with luciferase, serves as a proxy for viable cell number.)
Assay [3] deals with Ba/F3 cells expressing FLT3-ITD. In words: MTT cell viability assay. Format: cell-based. The conditions noted are these: Mus musculus, BaF3, 72 h. A general note: Tetrazolium assays rely on reduction of a dye to a coloured formazan, in cell work by metabolically active cells.
In a further assay the test system is MOLM13. In words: MTT cell viability assay, AML cell line. Format: cell-based. The conditions noted are these: Homo sapiens, MOLM-13, 72 h, read-out: mean IC50. Summed up: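 FLT3-ITD+ human AML lines (MOLM13-Res is a FLT3-inhibitor-resistant MOLM13 derivative carrying D835Y) were exposed to DMSO or increasing concentrations of test compound. MTT viability was read 72 h after drug addition. Response was expressed as mean percentage of DMSO-treated control at each concentration, with 3–6 replicates, and plotted as mean ± SD, n=12.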

In general, Kd refers to the concentration at which binding is half-saturated. What is called IC50 is the point on the concentration scale where inhibition reaches its midpoint. In the case of `C1=C/COCc2cc(ccc2OCCN2CCCC2)Nc2nccc(n2)-c2cccc(c2)COC/1` [Pacritinib, 11-(2-pyrrolidin-1-yl-ethoxy)-14,19-dioxa-5,7,26-triaza-tetracyclo[19.3.1.1(2,6). 1(8,12)]heptacosa-1(25),2(26),3,5,8,10,12(27),16,21,23-decaene], the Kd on FLT3 TKD mutants was 0.69 to 17 nM. The “concentrations showing inhibition of phospho-FLT3 and phospho-STAT5” value in assay [1] was 0.25 to 1 µM. Also, the values for the concentration for half-maximal inhibition (IC50) (in assay [2]; in assay [3]; with MOLM13) were 152 to 302 nM, 133 nM and 73 nM, respectively.
